Publication PMC7583042 (Free radical biology & medicine, 2019)
Values joined by “and” are separate entries in the source; they are usually repeats but may differ in a detail not shown here. Identical values can stand only once. “Also recorded” adds a separate entry of the source. Like-named read-outs stand apart in the source and are kept apart here.

What was measured:
[1] = system: human glutathione S-transferase Ω−1 (GSTO1); details: ref bioassay AID 66188991; cited from earlier work
SmTGR WT [2] = molecular target: T1, SmTGR WT (Schistosoma mansoni, UniProt Q962Y6); assay: biochemical; type: biochemical
Rat TrxR = details: ref bioassay AID 588453, cited from earlier work; for IC50: read-out: Apparent IC50 Rat TrxR
Adult S. mansoni = assay: Ex vivo cultured adult worm survival; type: cell-based, Schistosoma mansoni; details: ex vivo culture
Procedure, shortened: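 Adult worms were isolated from infected mice and held 24 h in RPMI with 10% fetal calf serum, 10 mM glutamine and 1× penicillin/streptomycin. Test compound was then added to the medium at 10 or 50 μM. Worms were observed daily and scored dead when no movement was seen after several minutes' observation. Percentage dead is reported at 144 h.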

Larval S. mansoni = assay: Ex vivo cultured larval worm survival; type: cell-based, Schistosoma mansoni; details: ex vivo culture
Procedure, shortened: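 Schistosomula were made by mechanical transformation of cercariae shed from infected Biomphalaria glabrata, then isolated on a Percoll gradient. They were cultured 24 h in M-199 with 10% fetal calf serum before test compound was added at 10 μM. Daily observation scored larvae dead when motionless for several minutes. Percentage dead is reported at 120 h.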

human GR = molecular target: T2, human GR (Homo sapiens, UniProt P00390); assay: biochemical; type: biochemical; details: for inhibition of Human GR @ 2 mM: 2 mM compound; for Apparent IC50 Human GR: 15 min preincubation with NADPH
T2 sequence (P00390 1-479 isoform P00390-2): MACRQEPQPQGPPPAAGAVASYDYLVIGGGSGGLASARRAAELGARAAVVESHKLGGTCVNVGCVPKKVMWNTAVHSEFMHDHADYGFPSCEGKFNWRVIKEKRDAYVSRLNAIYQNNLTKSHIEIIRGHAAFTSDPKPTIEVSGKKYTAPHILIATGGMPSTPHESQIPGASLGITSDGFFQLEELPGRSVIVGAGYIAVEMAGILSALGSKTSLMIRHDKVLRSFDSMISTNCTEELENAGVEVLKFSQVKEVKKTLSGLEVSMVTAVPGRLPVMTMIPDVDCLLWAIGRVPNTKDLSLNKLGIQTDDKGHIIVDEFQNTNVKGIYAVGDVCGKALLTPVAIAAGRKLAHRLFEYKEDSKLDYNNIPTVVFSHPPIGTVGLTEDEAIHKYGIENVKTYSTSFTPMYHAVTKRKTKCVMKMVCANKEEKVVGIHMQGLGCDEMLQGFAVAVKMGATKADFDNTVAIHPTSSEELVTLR

[3] = pKa of the amine named in the cell; source not stated; cited from earlier work
SmTGR WT [4] = type: biochemical, Schistosoma mansoni
SmTGR WT [5] = molecular target: SmTGR WT (Schistosoma mansoni, UniProt Q962Y6, X597U); type: biochemical; details: global fitting of time dependent inactivation
SmTGR-E330A/D334A [6] = molecular target: T3, SmTGR-E330A/D334A (Schistosoma mansoni, UniProt Q962Y6, D334A/E330A); assay: SmTGR-E330A/D334A mutant inhibition, DTNB assay; type: biochemical
SmTGR-E330A/D334A [7] = molecular target: T3, SmTGR-E330A/D334A; assay: Time dependent inactivation of SmTGR-E330A/D334A; type: biochemical; details: global fitting of time dependent inactivation
SmTGR WT [8] = molecular target: T1, SmTGR WT; assay: NADPH oxidase activity of inhibited enzyme; type: biochemical; details: 50 μM inhibitor, 30 min, pyrogallol red
[9] = oQM-thiol adduct formation with Cys and GSH followed by RP-HPLC/MS; type: physicochemical; details: pH 7.4, ambient temperature
Procedure, shortened: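 Test compound (1 mM) was incubated alone or with 1 mM Cys and GSH in 5 mM sodium phosphate, pH 7.4 (also pH 8.3), at ambient temperature. Aliquots were injected at time intervals onto C18 RP-HPLC, eluting with a 0–100% acetonitrile gradient in 0.1% formic acid. Peaks were identified by ESI-MS and CID MS/MS (−4.0 kV, m/z 125–2,000, 260 °C capillary).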

SmTGR-U597C [10] = assay: biochemical; details: 15 min
SmTGR-U597C [11] = molecular target: SmTGR-U597C (Schistosoma mansoni, UniProt Q962Y6); assay: biochemical
[12] = read-out: Apparent IC50 TGR, 15 min preincubation, NADPH present
[13] = read-out: IC50 (Table 2), SmTGR value repeated in Table 2

Row | SMILES | Apparent IC50 GSTO1 [1] | IC50 (SmTGR WT [2]; [12]) | Apparent IC50 Rat TrxR (Rat TrxR) | Adult S. mansoni (144 h) 10 μM, worms dead (Adult S. mansoni) | Adult S. mansoni (144 h) 50 μM, worms dead (Adult S. mansoni) | pka of the leaving group upon oQM formation [3] | IC50 (Rat TrxR) | Apparent IC50 Human GR (human GR) | also measured
1 | CN(Cc1ccccc1)Cc1c(O)ccc2ccccc12 [Compound 3] | inactive | 0.84 ± 0.03 µM | inactive | 0% dead | 24 % dead |  |  |  | IC50 (SmTGR WT [2]; [13]): 0.84 ± 0.03 µM; Larval S. mansoni (120 h) 10 μM, worms dead (Larval S. mansoni): 19% dead; inhibition of Human GR @ 2 mM (human GR): 20% inhibition @ 2 mM
2 | CN(C)Cc1c(O)ccc2ccccc12 [Compound 4, 1-[(Dimethylamino)methyl]-2-naphthol] | not detected; also recorded: inactive |  |  | 0% dead |  | 11 (dimethylamine) | 31 µM and 31.6 µM |  | IC50 (SmTGR WT [2]): 11.2 ± 1.9 µM; inhibition of SmTGR WT at pH 6.4 (SmTGR WT [2]; pH 6.4, data not shown): low micromolar range; difference in inhibition rate between WT and E330A/D334A (SmTGR WT [4]; compound at 2 μM): about 360 fold; WT inhibited faster than E330A/D334A (SmTGR WT [4]; compound at 20 μM): 3 times; second order rate constant for inhibition of SmTGR WT (SmTGR WT [5]): 45.8 M⁻¹ s⁻¹; IC50 (SmTGR-E330A/D334A [6]): 44 ± 4.9 µM; fold higher inhibitor concentration needed for E330A/D334A than for WT (SmTGR-E330A/D334A [6]; same degree of inhibition): 4 fold; second order rate constant for inhibition of SmTGR E330/D334 (SmTGR-E330A/D334A [7]): 14.7 M⁻¹ s⁻¹; induction of NADPH oxidase activity in the inhibited WT enzyme (SmTGR WT [8]): able to induce; time to generate comparable amounts of oQM-thiol adduct [9]: 24 h; fold higher apparent IC50 for SmTGR-U597C than for WT (SmTGR-U597C [10]): 200 fold; IC50 (SmTGR-U597C [11]): 2000 µM; IC50 (human GR): 1830 µM
3 | Oc1ccc2ccccc2c1CN1CCOCC1 [Compound 1, 1-(Morpholin-4-ylmethyl)-2-naphthol] | not detected; also recorded: inactive |  |  | 8% dead | 13 % dead | 8.3 (morpholine) | 10 µM |  | IC50 (SmTGR WT [2]): 0.61 ± 0.09 µM; second order rate constant for inhibition of SmTGR WT (SmTGR WT [5]): 1830 M⁻¹ s⁻¹; second order rate constant for inhibition of SmTGR E330/D334 (SmTGR-E330A/D334A [7]): 1300 M⁻¹ s⁻¹; time to generate comparable amounts of oQM-thiol adduct [9]: 1 h; fold higher apparent IC50 for SmTGR-U597C than for WT (SmTGR-U597C [10]): 200 fold; IC50 (SmTGR-U597C [11]): 100 µM; IC50 (human GR): 71 ± 11.7 µM
4 | Oc1ccc2ccccc2c1CN1CCCC1 [Compound 6] | inactive | 28.8 ± 5.37 µM | inactive |  | 0% dead | 11.2 (pyrolidine) |  | inactive | 
5 | CCOC(=O)N1CCN(Cc2c(O)ccc3ccccc23)CC1 [Compound 2] | inactive | 0.65 ± 0.12 µM |  |  | 5% dead |  | 12.6 µM |  | IC50 (SmTGR WT [2]; [13]): 0.65 ± 0.12 µM; inhibition of Human GR @ 2 mM (human GR): 35% inhibition @ 2 mM
6 | Oc1ccc2ccccc2c1CN1CC=C(c2ccccc2)CC1 [Compound 5] | inactive | 11.9 ± 3.57 µM | inactive |  |  |  |  | inactive | 
7 | Oc1ccc2ccccc2c1CN1CCCCC1 [Compound 7] |  | 57.6 ± 4.57 µM | inactive |  |  | 11.2 (piperidine) |  | inactive | 
